The source of these data is ChEMBL document CHEMBL4196195, “( R)- N-(1-Methyl-2-hydroxyethyl)-13-( S)-methyl-arachidonamide (AMG315): A Novel Chiral Potent Endocannabinoid Ligand with Stability to Metabolizing Enzymes” (J Med Chem, 2018).

For series [1], the system named is Mus musculus. As to the kind of experiment: Antiallodynic activity in CD1 mouse model of CFA-induced inflammatory pain assessed as increase in CFA-reduced mechanical paw withdrawal threshold at 5 mg/kg, ip measured at 10 mins post injection. The series is classed as functional, organism-based. The essentials: (§1)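 Adult male mice (39 ± 10 g), wild-type CD1 or CB1 KO on CD1 background, single housed. CFA:saline 1:1 (20 μL) injected intraplantar into right hind paw; 48 h allowed before dosing. Drug given ip in 5 mL/kg, vehicle group included. Electronic von Frey (90 g probe) after ≥30 min habituation, read in duplicate per paw, at baseline, 48 h post-CFA and 10, 30, 60, 120 min post-dose. Two-way mixed ANOVA with Bonferroni post hoc tests.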

Series [2] has as its system Mus musculus. The series is described as follows: Effect on mechanical paw withdrawal threshold of contralateral paw in CB1 receptor knockout CD1 mouse model of CFA-induced inflammatory pain at 5 mg/kg, ip measured at 10 to 120 mins post injection. The class given is ADME, organism-based. The following applies: in vivo. The essentials:
(§2)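 Wild-type CD1 or CB1 KO (CD1 background) adult male mice. Unilateral intraplantar CFA:saline 1:1 (20 μL) into right hind paw, 48 h before ip dosing (5 mL/kg); vehicle controls. Threshold of the uninjected contralateral paw measured by electronic von Frey (90 g probe), duplicate readings averaged, at 10, 30, 60, 120 min post-dose. Two-way mixed ANOVA.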

For series [3], the target named is T1, FAAH (fatty-acid amide hydrolase 1) (Homo sapiens, UniProt O00519).
T1 sequence (O00519 whole entry): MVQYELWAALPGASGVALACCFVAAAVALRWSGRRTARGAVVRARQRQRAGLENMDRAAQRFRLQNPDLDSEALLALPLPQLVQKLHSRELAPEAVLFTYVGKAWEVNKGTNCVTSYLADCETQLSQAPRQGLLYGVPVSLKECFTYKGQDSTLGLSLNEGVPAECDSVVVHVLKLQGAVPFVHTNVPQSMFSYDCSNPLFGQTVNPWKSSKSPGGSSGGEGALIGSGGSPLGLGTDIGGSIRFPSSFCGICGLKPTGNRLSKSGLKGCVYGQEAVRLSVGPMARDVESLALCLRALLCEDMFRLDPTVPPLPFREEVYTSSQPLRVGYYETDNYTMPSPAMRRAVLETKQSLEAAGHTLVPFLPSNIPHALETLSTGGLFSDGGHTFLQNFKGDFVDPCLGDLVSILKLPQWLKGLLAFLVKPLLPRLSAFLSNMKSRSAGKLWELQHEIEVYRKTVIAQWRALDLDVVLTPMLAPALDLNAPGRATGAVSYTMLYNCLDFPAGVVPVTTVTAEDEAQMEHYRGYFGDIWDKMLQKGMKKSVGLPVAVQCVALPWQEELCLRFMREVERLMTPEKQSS
The series is described as follows: Stability assessed as human FAAH-mediated compound hydrolysis by LC-MS/MS analysis. The series is classed as ADME. Conditions: human FAAH (fatty-acid amide hydrolase 1), read-out: Stability. The essentials: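 Expressed, partially purified rat or human FAAH incubated with compound, or AEA as reference substrate, for 30 min. Aliquots at time points quenched in acetonitrile to precipitate protein. Remaining compound measured by LC-MS/MS on a cyano column with 10 mM ammonium acetate pH 7.3/methanol at 0.5 mL/min.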

The target of the next series is Cannabinoid receptor 1 (Rattus norvegicus, UniProt P20272). As to the kind of experiment: Agonist activity at rat CB1 receptor expressed in HEK293 cells assessed as inhibition of forskolin-induced cAMP accumulation incubated for 30 mins. Conditions: read-out: EC50. The class given is functional, cell-based. The essentials:
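HEK293 cells stably expressing rCB1, harvested with nonenzymatic dissociation reagent, washed in HBSS, 1000–1500 cells/well. Test compound at various concentrations with forskolin (2 μM final) in stimulation buffer, 30 min at room temperature. cAMP read by TR-FRET (Eu-cAMP tracer plus ULight anti-cAMP, 60 min room temperature). Forskolin-stimulated cAMP set to 100%. EC50 from nonlinear regression; two independent experiments in triplicate.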

Series [4] has as its system Mus musculus. The series is described as follows: Effect on mechanical paw withdrawal threshold of contralateral paw in CD1 mouse model of CFA-induced inflammatory pain at 5 mg/kg, ip measured at 10 to 120 mins post injection. The series is classed as ADME, organism-based. The following applies: in vivo. The essentials:
as §2

Series [5] deals with T2, Prostaglandin G/H synthase 2 (Mus musculus, UniProt Q05769).
T2 sequence (Q05769 whole entry): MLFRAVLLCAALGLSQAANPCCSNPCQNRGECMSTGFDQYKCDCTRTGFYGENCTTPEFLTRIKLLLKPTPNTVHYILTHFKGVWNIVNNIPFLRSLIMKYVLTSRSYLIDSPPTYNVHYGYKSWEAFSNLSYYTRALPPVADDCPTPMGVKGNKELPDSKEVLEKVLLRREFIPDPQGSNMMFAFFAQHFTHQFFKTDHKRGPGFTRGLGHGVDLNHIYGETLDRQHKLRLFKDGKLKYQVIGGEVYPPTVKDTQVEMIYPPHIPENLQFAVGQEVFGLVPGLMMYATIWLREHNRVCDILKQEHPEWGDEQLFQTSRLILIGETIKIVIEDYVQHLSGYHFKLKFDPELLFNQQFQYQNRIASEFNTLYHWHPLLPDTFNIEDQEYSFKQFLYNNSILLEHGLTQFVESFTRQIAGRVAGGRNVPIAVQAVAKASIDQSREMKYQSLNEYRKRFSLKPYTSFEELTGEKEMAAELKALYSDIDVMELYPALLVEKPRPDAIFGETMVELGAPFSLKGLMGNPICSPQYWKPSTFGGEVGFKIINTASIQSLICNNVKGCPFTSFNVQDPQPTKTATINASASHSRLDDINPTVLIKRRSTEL
The series is described as follows: Stability assessed as mouse COX2-mediated compound oxidation by measuring oxygen consumption by polarographic assay. The series is classed as ADME.

The target of series [6] is T3, ABHD6 (monoacylglycerol lipase ABHD6) (Homo sapiens, UniProt Q9BV23).
T3 sequence (Q9BV23 whole entry): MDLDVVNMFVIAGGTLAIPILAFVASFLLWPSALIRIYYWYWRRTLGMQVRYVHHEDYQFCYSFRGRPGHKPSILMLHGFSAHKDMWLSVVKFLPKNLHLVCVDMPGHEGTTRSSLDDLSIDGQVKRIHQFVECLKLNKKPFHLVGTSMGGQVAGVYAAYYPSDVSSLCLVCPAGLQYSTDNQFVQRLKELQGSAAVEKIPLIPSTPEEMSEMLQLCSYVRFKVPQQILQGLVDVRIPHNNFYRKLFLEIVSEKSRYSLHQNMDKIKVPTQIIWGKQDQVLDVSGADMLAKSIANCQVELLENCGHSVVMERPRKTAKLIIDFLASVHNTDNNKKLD
As to the kind of experiment: Stability assessed as human ABHD6-mediated compound hydrolysis by HPLC analysis. The series is classed as ADME. The following applies: read-out: Stability. The essentials: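 Human MGL or ABHD6 expressed in E. coli BL21(DE3); cell lysate in 150 mM NaCl, 50 mM Tris, 1% Triton X-100, pH 8.0. Lysate (0.5 µg total protein) incubated at 37 °C with compound or 2-AG reference for 30 min. Samples at 0–30 min quenched in acetonitrile. Analysed by C18 reversed-phase HPLC with UV at 204 nm against external standards.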

The test system of series [7] is Mus musculus. The series is described as follows: Antiallodynic activity in CD1 mouse model of CFA-induced inflammatory pain assessed as increase in CFA-reduced mechanical paw withdrawal threshold at 5 mg/kg, ip measured at 120 mins post injection. The series is classed as functional, organism-based. The essentials:
as §1

The test system of series [8] is Mus musculus. As to the kind of experiment: Antiallodynic activity in CB1 receptor knockout CD1 mouse model of CFA-induced inflammatory pain assessed as increase in CFA-reduced mechanical paw withdrawal threshold at 5 mg/kg, ip measured at 10 to 120 mins post injection. The class given is functional, organism-based. The essentials:
as §1

Active and inactive are the calls of the source.

Cannabinoid receptor 1, sequence (P20272 whole entry): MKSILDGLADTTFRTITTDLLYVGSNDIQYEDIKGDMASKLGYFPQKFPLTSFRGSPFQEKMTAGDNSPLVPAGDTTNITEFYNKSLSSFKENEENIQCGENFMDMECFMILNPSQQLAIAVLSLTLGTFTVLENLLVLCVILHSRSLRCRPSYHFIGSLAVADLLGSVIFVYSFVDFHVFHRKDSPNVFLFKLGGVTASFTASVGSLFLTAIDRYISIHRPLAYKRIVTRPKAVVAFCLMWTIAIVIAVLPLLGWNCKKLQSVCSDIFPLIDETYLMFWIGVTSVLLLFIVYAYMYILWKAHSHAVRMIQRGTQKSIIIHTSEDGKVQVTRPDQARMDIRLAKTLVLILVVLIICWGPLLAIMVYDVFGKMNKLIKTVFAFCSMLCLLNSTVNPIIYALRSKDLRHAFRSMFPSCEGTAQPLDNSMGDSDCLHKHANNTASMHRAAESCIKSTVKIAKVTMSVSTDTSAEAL

`CCCCC/C=C\[C@H](C)/C=C\C/C=C\C/C=C\CCCC(=O)N[C@H](C)CO`: the outcome in the series with Mus musculus [1] was Active. The Activity result in the series on Mus musculus [2] and with Mus musculus [4] was “Non-Toxic” throughout. In addition, the half-life in series [3] and in [6] was 30 min throughout. The EC50 on Cannabinoid receptor 1 turned out to be 0.6 nM. Moreover, the Stability result in series [5] is “Stable”. For the same molecule, the outcome with Mus musculus [7] and in the series with Mus musculus [8] was inactive.
